Source: publication PMC4811700 (European journal of medicinal chemistry, 2016)

Assays:
Mcl-1 = Mcl-1 (Homo sapiens, UniProt Q07820); experiment: Fluorescence polarization competition assay; type: binding; conditions: for change in experimental free energy of binding to Mcl-1: relative to the preceding compound in the series 3b, 3a, 3bi, 3bl; for binding affinity to Mcl-1 in vitro: data not shown
Mcl-1^172-327 = Mcl-1^172-327 (Homo sapiens, UniProt Q07820); experiment: NMR 1H,15N-HSQC with 15N-labeled Mcl-1; type: binding; conditions: 131 μM 15N-labeled Mcl-1, 182 μM compound
How it was run: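 2D 1H,15N-fast HSQC collected at 25 °C, 800 MHz, with and without compound. Buffer: 20 mM HEPES pH 6.8, 50 mM NaCl, 3 mM DTT, 20% D2O, 5% d6-DMSO. Backbone amide shift changes monitored.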

Chain of Mcl-1 (Q07820 172-327): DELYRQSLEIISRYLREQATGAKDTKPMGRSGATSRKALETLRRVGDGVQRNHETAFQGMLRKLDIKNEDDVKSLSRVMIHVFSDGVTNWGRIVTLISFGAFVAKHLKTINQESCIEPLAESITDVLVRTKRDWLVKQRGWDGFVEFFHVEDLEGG
Chain of Mcl-1^172-327 (Q07820 172-327): as above

With `O=C(O)c1cc(S(=O)(=O)Nc2ccc(Br)cc2)c2ccccc2c1O` [Compound 3a, 4-(N-(4-bromophenyl)sulfamoyl)-1-hydroxy-2-naphthoic acid] the “change in experimental free energy of binding to Mcl-1” value (“change in experimental free energy” below) (Mcl-1) was -2.1 kcal/mol.

In the case of `CC(=O)OCOC(=O)c1cc(S(=O)(=O)N(CC(C)C)c2ccc(OC(C)C)cc2)c2ccccc2c1O` [Compound 14, Acetoxymethyl 1-hydroxy-4-(N-isobutyl-N-(4-isopropoxyphenyl)sulfamoyl)-2-naphthoate], the “binding affinity to Mcl-1 in vitro” value (Mcl-1) is reported as “no binding affinity”.

In the case of `CC(C)CN(c1ccc(OC(C)C)cc1)S(=O)(=O)c1cc(C(=O)O)c(O)c2ccccc12` [Compound 3ba, 1-Hydroxy-4-(N-isobutyl-N-(4-isopropoxyphenyl)sulfamoyl)-2-naphthoic acid], the “interaction with Mcl-1 by HSQC chemical shift perturbation” value (Mcl-1^172-327) is reported as “direct interaction”.

For `COc1c(C(=O)O)cc(S(=O)(=O)N(CC(C)C)c2ccc(Br)cc2)c2ccccc12` [Compound 12, 4-(N-(4-Bromophenyl)-N-isobutylsulfamoyl)-1-methoxy-2-naphthoic acid], the “fold reduction in Mcl-1 activity” value (Mcl-1; methylation of hydroxyl group, relative to 3ca) was roughly 40 fold.

In the case of `O=C(O)c1cc(S(=O)(=O)NCC2CCCCC2)c2ccccc2c1O` [Compound 3g, 4-(N-(Cyclohexylmethyl)sulfamoyl)-1-hydroxy-2-naphthoic acid], the “fold improvement in Mcl-1 inhibitory activity” value (Mcl-1; relative to unsubstituted benzylic amine derivative 3c) is reported as 8 fold.

`Cc1cc(Oc2ccc(N(Cc3ccccc3)S(=O)(=O)c3cc(C(=O)O)c(O)c4ccccc34)cc2)cc(C)c1Cl` [Compound 3bl, 4-(N-Benzyl-N-(4-(4-chloro-3,5-dimethylphenoxy)phenyl)sulfamoyl)-1-hydroxy-2-naphthoic acid] was tested, and the “change in experimental free energy” value (Mcl-1) was -0.8 kcal/mol.

In the case of `COC(=O)c1cc(S(=O)(=O)N(CC(C)C)c2ccc(OC(C)C)cc2)c2ccccc2c1O` [Compound 13, Methyl 1-hydroxy-4-(N-isobutyl-N-(4-isopropoxyphenyl)sulfamoyl)-2-naphthoate], the “binding affinity to Mcl-1 in vitro” value (Mcl-1) is reported as “no binding affinity”.

`Cc1cc(Oc2ccc(NS(=O)(=O)c3cc(C(=O)O)c(O)c4ccccc34)cc2)cc(C)c1Cl` [Compound 3bi, 4-(N-(4-(4-Chloro-3,5-dimethylphenoxy)phenyl)sulfamoyl)-1-hydroxy-2-naphthoic acid] was tested, and the “change in experimental free energy” value (Mcl-1) was -1.9 kcal/mol.
